Experimental data gathered from unrelated publications.
Cell line: A549
Effect on: cell growth or viability

| Compound | assay | setting | IC50 |
| --- | --- | --- | --- |
| CC[C@@]1(OC(=O)[C@@H](N)CCCCN)C(=O)OCc2c1cc1n(c2=O)Cc2cc3cc4c(cc3nc2-1)OCO4 | MTT | – | 88 nM |
| O=C(N/N=C1\C(=O)N(Cc2ccccc2)c2ccc(Br)cc21)c1cc2ccccc2[nH]1 | – | – | 650 nM |
| CCCCCCCC(=O)SCC/C=C/[C@@H]1CC(=O)NCc2nc(cs2)C2=N[C@@](C)(CS2)C(=O)N[C@@H](C(C)C)C(=O)O1 | resazurin | 48 h | 3.8 nM |
| N.N.[Cl][Pt][Cl] | MTT | 24 h | 5350 nM |
| CSC(=NNC(=O)c1ccc(Cl)c(Cl)c1)SC | MTT | 5 days | 69000 nM |
| O=C(N/N=C1\C(=O)N(Cc2ccccc2)c2ccc(Cl)cc21)c1cc2ccccc2[nH]1 | imaging | 48 h | 1380 nM |
| C=CCc1cc(OC)c2c(c1)OCO2 | SRB | – | 359000 nM |
| CC[C@@]1(OC(=O)[C@@H](N)Cc2ccccc2)C(=O)OCc2c1cc1n(c2=O)Cc2cc3cc4c(cc3nc2-1)OCO4 | MTT | – | 36 nM |
| COc1c2c(cc3c1OCO3)[C@]13C=C[C@H](OC)C[C@@H]1[N@](C2)C[C@H]3OC(=O)c1ccoc1 | WST-1 | – | > 10000 nM |
| O=C(N/N=C1\C(=O)N(Cc2ccc(Cl)cc2)c2ccccc21)c1cc2ccccc2[nH]1 | – | – | 1050 nM |
| CC[C@@]1(OC(=O)C(C)c2ccc(CC(C)C)cc2)C(=O)OCc2c1cc1n(c2=O)Cc2cc3cc4c(cc3nc2-1)OCO4 (stereo partly shown) | MTT | – | > 5000 nM |
| Nc1cc(I)c(I)cc1N | – | 72 h | 25000 nM |
| O=C(N/N=C1\C(=O)N(Cc2ccccc2)c2ccc(F)cc21)c1cc2ccccc2[nH]1 | – | – | 1410 nM |
| CC[C@@]1(OC(=O)C(C)c2cccc(C(=O)c3ccccc3)c2)C(=O)OCc2c1cc1n(c2=O)Cc2cc3cc4c(cc3nc2-1)OCO4 (stereo partly shown) | MTT | – | 289 nM |
| CC1=C(O)C(=O)C=C2C1=CC=C1[C@@]2(C)CC[C@@]2(C)[C@@H]3C[C@](C)(C(=O)O)CC[C@]3(C)CC[C@]12C | MTT | 48 h | 5340 nM |
| CC[C@@]1(OC(=O)[C@@H](N)C(C)C)C(=O)OCc2c1cc1n(c2=O)Cc2cc3cc4c(cc3nc2-1)OCO4 | MTT | – | 89 nM |
| COc1ccc2c(c1)[nH]c1c(C)nccc12 | MTT | 72 h | 19400 nM |
| CC[C@@]1(OC(=O)[C@@H](N)CCSC)C(=O)OCc2c1cc1n(c2=O)Cc2cc3cc4c(cc3nc2-1)OCO4 | MTT | – | 85 nM |
| N#Cc1ccc(CN2C(=O)/C(=N\NC(=O)c3cc4ccccc4[nH]3)c3ccccc32)cc1 | – | – | 2130 nM |
